Bioassay records (PubChem)
Compounds with a hit are over-represented: about 3.2% of the library has one in this group of screens.
mABHD4 FP: inhibits mouse alpha/beta hydrolase domain 4; Q8VD66; purified mABHD4, FP-Rh probe fluorescence polarization; inhibition, % at 8.92 µM; 370,000 compounds, 0.54% hits; AID 720543;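 active = inhibition exceeding the mean over every tested compound plus 3 SD, cut at about 30% in these data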;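 also: 0% = plate median of compound wells and 100% = S159A mutant with DMSO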
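Assay system: mouse ABHD4 enzyme, wild type / Also added: fluorescent activity-based probe FP-Rh / Doses: single nominal dose of 8.92 µM, 0.89% DMSO final / Timing: 45 min compound pre-incubation plus 60 min probe step, 25 °C / Signal: FP readout, ex 525 nm / em 598 nm / Control set: S159A mutant/DMSO as 100%, compound-well median as 0%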
rCAG binder: r(CAG) repeat RNA binding. TO-PRO-1 dye displacement fluorescence. inhibition, % at 3 µM. 370,000 compounds, 1.3% hits. AID 651821;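 active = inhibition above the plate cutoff, the mean of all test compounds on that plate plus 3 SD, cut at about 35% in these data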;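 also: 0% = DMSO alone and 100% = 100 µM mitoxantrone as full dye displacement; higher means more dye released from RNA so lower well fluorescence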
HTRA1 inh: blocks human HTRA1 serine peptidase | 340,000 compounds, 0.5% hits | inhibition, % at 5.96 µM | recombinant HTRA1, FP-rhodamine activity-based probe, fluorescence polarization; in the data active = inhibition above about 36%;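 also: 0% = enzyme with DMSO and 100% = wells lacking enzyme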
DAGLB inhibitor: diacylglycerol lipase beta (human) inhibition; inhibition, % at 5.17 µM; 340,000 compounds, 0.059% hits; HEK293T DAGLB membrane lysate, EnzChek fluorogenic substrate; in the data active = inhibition above about 34%;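 also: 0% = enzyme with vehicle and 100% = wells lacking enzyme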
Target sequence (Q8NCG7 whole entry, looked up): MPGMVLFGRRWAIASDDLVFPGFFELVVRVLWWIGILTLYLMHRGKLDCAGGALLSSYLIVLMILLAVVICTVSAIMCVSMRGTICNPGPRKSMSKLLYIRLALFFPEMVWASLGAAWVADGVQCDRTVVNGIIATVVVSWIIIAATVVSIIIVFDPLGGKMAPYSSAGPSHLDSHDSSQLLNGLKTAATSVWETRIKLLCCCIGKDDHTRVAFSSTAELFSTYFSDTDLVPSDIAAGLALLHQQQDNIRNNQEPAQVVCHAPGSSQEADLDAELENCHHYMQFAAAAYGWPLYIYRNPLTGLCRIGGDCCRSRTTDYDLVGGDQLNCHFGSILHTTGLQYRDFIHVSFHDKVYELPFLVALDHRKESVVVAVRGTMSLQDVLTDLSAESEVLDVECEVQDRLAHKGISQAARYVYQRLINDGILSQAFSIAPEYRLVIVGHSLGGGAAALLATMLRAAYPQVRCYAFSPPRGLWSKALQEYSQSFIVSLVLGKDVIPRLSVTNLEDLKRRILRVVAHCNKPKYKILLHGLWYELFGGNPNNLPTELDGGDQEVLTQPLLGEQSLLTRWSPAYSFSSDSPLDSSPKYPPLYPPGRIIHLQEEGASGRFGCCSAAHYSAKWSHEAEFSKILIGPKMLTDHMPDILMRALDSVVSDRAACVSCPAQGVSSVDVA
PRMT1 FP inh: PRMT1 (human) inhibition, primary screen | Q99873 | recombinant PRMT1, activity-based probe fluorescence polarization | inhibition, % at 2.79 µM | 370,000 compounds, 1.3% hits | AID 652257;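 active = inhibition above about 21% made by adding two undisclosed values, limit read from the data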
LEDGF integ inh: blocks HIV-1 LEDGF/p75-dependent DNA integration; AID 743269; 370,000 compounds, 0.64% hits; TR-FRET IN-LEDGF/p75 DNA integration, Eu/Cy5; inhibition, % at 3.7 µM;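 active = inhibition above the screen-wide mean plus 3 SD, cut at about 13% in these data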;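 also: signal is the Cy5 over europium emission ratio at 671 and 618 nm; 0% = plate median of compound wells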
PRMT1 inh conf: confirmation of human PRMT1 inhibitors; shares compounds with PRMT1 FP inh; recombinant His-PRMT1, activity-based probe fluorescence polarization; inhibition, % at 2.79 µM; 3,300 compounds, 42% hits; AID 687036;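 active = mean inhibition across replicates above the hit cutoff derived for the earlier primary screen, cut at about 22% in these data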
Active calls of the source: *.

For CN1CCN(C(=O)/C(=C\c2cccs2)NC(=O)c2ccccc2)CC1 the results were mABHD4 FP -5, rCAG binder -1, HTRA1 inh -3, DAGLB inhibitor 1, PRMT1 FP inh 3 and LEDGF integ inh 3.
CCCNC(=O)c1nnsc1S(=O)c1ccc(Cl)cc1 (configuration not stated) was read as mABHD4 FP 2, rCAG binder 1, HTRA1 inh -4, DAGLB inhibitor -8, PRMT1 FP inh 95*, LEDGF integ inh -5 and PRMT1 inh conf 90*.
Screening Cc1ccc(NC(=O)c2sc3nc(N4CCOCC4)c4c(c3c2N)CCCC4)cc1 returned mABHD4 FP 4, rCAG binder 10, HTRA1 inh -23, DAGLB inhibitor 0, PRMT1 FP inh 27*, LEDGF integ inh 0 and PRMT1 inh conf 20.
CC1(C(=O)NS(=O)(=O)c2ccc(Br)cc2)CCN1C(=O)CCc1ccccc1 (configuration not stated) was read as mABHD4 FP 0, rCAG binder 19, PRMT1 FP inh 3 and LEDGF integ inh 0.
For COc1ccc2oc(C(F)(F)C(F)F)cc(=O)c2c1 the results were mABHD4 FP -3, rCAG binder -1, HTRA1 inh 2, DAGLB inhibitor -4, PRMT1 FP inh -2 and LEDGF integ inh 2.
Screening O=C(O)CSC1CC(=O)N(c2cccc(Cl)c2)C1=O (configuration not stated) returned mABHD4 FP -2, rCAG binder 5, HTRA1 inh 4, DAGLB inhibitor -3, PRMT1 FP inh 20 and LEDGF integ inh 1.
CCN1C(=O)/C(=C/c2ccc(C)o2)N(C)C1=S was read as mABHD4 FP 6, rCAG binder 6, HTRA1 inh -5, DAGLB inhibitor -1, PRMT1 FP inh 45*, LEDGF integ inh -5 and PRMT1 inh conf 1.
Screening COC(=O)c1c(NC(=O)c2ccc(C)c(S(=O)(=O)Nc3ccccc3C)c2)sc2c1CCCC2 returned mABHD4 FP 3, rCAG binder 1, HTRA1 inh -4, DAGLB inhibitor 1, PRMT1 FP inh -1 and LEDGF integ inh 2.
`CCN1C(=O)N/C(=C/c2ccc(C)o2)C1=O` gave mABHD4 FP 4, rCAG binder 1, HTRA1 inh -1, DAGLB inhibitor -2, PRMT1 FP inh 56*, LEDGF integ inh -1 and PRMT1 inh conf 9.
CCN(Cc1ccccc1)c1ccc(/C=C(\C#N)c2ccccn2)cc1 was read as mABHD4 FP 8, rCAG binder -31, HTRA1 inh -5, DAGLB inhibitor -2, PRMT1 FP inh 57*, LEDGF integ inh 2 and PRMT1 inh conf -1.
`COc1ccc(N2C(=O)CC(Sc3nnc(-c4ccccc4F)n3C)C2=O)cc1` (configuration not stated) gave mABHD4 FP -3, rCAG binder 2, HTRA1 inh 2, DAGLB inhibitor 0, PRMT1 FP inh 36*, LEDGF integ inh 1 and PRMT1 inh conf 48*.
For CCn1nc(NS(=O)(=O)c2ccc([N+](=O)[O-])cc2)c2cc3cc(C)ccc3nc21 the results were mABHD4 FP 1, rCAG binder 16, HTRA1 inh 1, DAGLB inhibitor 16, PRMT1 FP inh 1 and LEDGF integ inh -5.
Cc1c(C(=O)O)nn(-c2cccc(C(F)(F)F)c2)c(=O)c1C#N was read as mABHD4 FP -16, rCAG binder 2, HTRA1 inh 5, DAGLB inhibitor -4, PRMT1 FP inh 29*, LEDGF integ inh 1 and PRMT1 inh conf 0.
For O=C1N=C(N2C=CC(=C3C=CNC=C3)C=C2)/C(=C/N=NC(=O)c2ccccc2O)S1 the results were mABHD4 FP 19, rCAG binder 2, HTRA1 inh 24, DAGLB inhibitor 0, PRMT1 FP inh 39*, LEDGF integ inh -1 and PRMT1 inh conf 23*.
Screening O=C(COc1cc2oc(=O)c3c(c2cc1Cl)CCCC3)NCc1cccnc1 returned mABHD4 FP -1, rCAG binder -2, HTRA1 inh 3, DAGLB inhibitor 3, PRMT1 FP inh -1 and LEDGF integ inh 0.
Cc1csc(N2CCCC2c2nc3cc(C(F)(F)F)ccc3n2CCOCCO)n1 (configuration not stated) was read as mABHD4 FP 9, rCAG binder 7, HTRA1 inh -4, DAGLB inhibitor 2, PRMT1 FP inh 2 and LEDGF integ inh -3.
